# Measured values reported in the array DNA melting data of Ke et al. (doi:10.1101/2024.01.08.574731).
# Legend:
# [1] = folding enthalpy; higher = less favourable; fluorescence melt of hairpins on a sequencing array, two-state fit; details: sodium 0.088 M
# In short: (§1)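 Folding enthalpy and melting temperature come from bootstrapped two-state fits to Cy3 fluorescence of library hairpins carrying annealed Cy3 and quencher oligos on a sequenced MiSeq flow cell. Imaging was done in 50 mM Na-HEPES pH 8.0, 25 mM NaCl, stepping by 2.5 °C up to 60 °C, and signals were normalised to pre-quench Cy3 and to control constructs. Results of four replicates were combined by inverse variance, and fitted temperatures were raised by 9.35 °C to match UV melts.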
# [2] = melting temperature; fluorescence melt of hairpins on a sequencing array, two-state fit, raised by 9.35 °C to match UV melts; details: sodium 0.088 M
# In short: as §1
sequence,measurement,setting,value
GTTGGCACGAAAGTGAAC (((..(((....)))))),folding enthalpy,[1],-20.6 kcal/mol
same,Tm,[2],38.8 °C
GATCCCAGTTGGGATC ((((((....)))))),folding enthalpy,[1],-42 kcal/mol
same,Tm,[2],61.2 °C
GTCTATCCGAAAGGAGAC (((..(((....)))))),folding enthalpy,[1],-16.5 kcal/mol
same,Tm,[2],31.8 °C
GTTGGCGAAAGCCAAAAC ((((((....)))..))),folding enthalpy,[1],-10.5 kcal/mol
same,Tm,[2],41.5 °C
GATCATCACAATGATC ((((((....)))))),folding enthalpy,[1],-44.1 kcal/mol
same,Tm,[2],47.7 °C
GTGTTTCGAAAGAACAC (((.(((....)))))),folding enthalpy,[1],-32.3 kcal/mol
same,Tm,[2],46.9 °C
GGACGGCGAAAGCCTTCC (((.(((....))).))),folding enthalpy,[1],-22.6 kcal/mol
same,Tm,[2],52.5 °C
GTCACCGAAAGGTTGGAC ((((((....)))..))),folding enthalpy,[1],-14.8 kcal/mol
same,Tm,[2],31.1 °C
GGGGATGGAAACGTCCCC (((((.(....).))))),folding enthalpy,[1],-48.9 kcal/mol
same,Tm,[2],56.1 °C
GCCCCAACGAAAGTTGGC (((..(((....)))))),folding enthalpy,[1],-5.86 kcal/mol
same,Tm,[2],38.7 °C
GATCGTGCCTACGATC ((((((....)))))),folding enthalpy,[1],-34.3 kcal/mol
same,Tm,[2],57.4 °C
GATCGAAGCTCGATC ((((((...)))))),folding enthalpy,[1],-36 kcal/mol
same,Tm,[2],49.9 °C
GGTTTGGGAAACTAAACC (((((.(....).))))),folding enthalpy,[1],-33 kcal/mol
same,Tm,[2],44.7 °C
GTCTTCGAAAGAATAGAC ((((((....)))..))),folding enthalpy,[1],-19.5 kcal/mol
same,Tm,[2],30.7 °C
TCTACGAAAGTAGA (((((....))))),folding enthalpy,[1],-16.4 kcal/mol
same,Tm,[2],47.8 °C
GAGGAACGAAAGTTCTC (((.(((....)))))),folding enthalpy,[1],-13.6 kcal/mol
same,Tm,[2],38.9 °C
GTCTCGACGAAAGTCGAC (((..(((....)))))),folding enthalpy,[1],-8.21 kcal/mol
same,Tm,[2],35.1 °C
GCGTTCGAAAGAAATCGC ((((((....)))..))),folding enthalpy,[1],-25 kcal/mol
same,Tm,[2],35.2 °C
GACGGGCCGAAAGGCGTC (((..(((....)))))),folding enthalpy,[1],-15 kcal/mol
same,Tm,[2],48.8 °C
GCAGAAGGAAACTTCTAC (.(((((....))))).),folding enthalpy,[1],-11.7 kcal/mol
same,Tm,[2],27.8 °C
GATCCATCATGGATC ((((((...)))))),folding enthalpy,[1],-32.5 kcal/mol
same,Tm,[2],52.5 °C
GGAGCCGGAAACGACCCC ((.(.((....)).).)),folding enthalpy,[1],-15.5 kcal/mol
same,Tm,[2],29.4 °C
GTGGACCGAAAGGTACAC (((.(((....))).))),folding enthalpy,[1],-30.4 kcal/mol
same,Tm,[2],67 °C
GTGGACCGAAAGGTCAC (((.(((....)))))),folding enthalpy,[1],-10.4 kcal/mol
same,Tm,[2],53.7 °C
GATGACGAAAGTCAAATC ((((((....)))..))),folding enthalpy,[1],-11.8 kcal/mol
same,Tm,[2],34.6 °C
GAGCCCGAAAGGGTTCTC ((((((....)))..))),folding enthalpy,[1],-19.9 kcal/mol
same,Tm,[2],66.9 °C
GATCAGAACGCTGATC ((((((....)))))),folding enthalpy,[1],-29.5 kcal/mol
same,Tm,[2],47.3 °C
CGCCTCGGAAACGACGCG (((.(((....))).))),folding enthalpy,[1],-33.9 kcal/mol
same,Tm,[2],45.7 °C
GGGTACGGAAACGTACTC (.(((((....))))).),folding enthalpy,[1],-16.1 kcal/mol
same,Tm,[2],51.2 °C
GAACTGCGAAAGCATTTC (((.(((....))).))),folding enthalpy,[1],-20.1 kcal/mol
same,Tm,[2],38.7 °C
GGCGTCGAAAGACAAGCC ((((((....)))..))),folding enthalpy,[1],-43.4 kcal/mol
same,Tm,[2],55.2 °C
GTCCTGGGAAACCAGAAC ((.((((....)))).)),folding enthalpy,[1],-19.7 kcal/mol
same,Tm,[2],35.5 °C
GTCGTCGGAAACAACGAC (((((.(....).))))),folding enthalpy,[1],-38 kcal/mol
same,Tm,[2],48.3 °C
CGCAATCGGAAACGAGCG (((..(((....)))))),folding enthalpy,[1],-25.4 kcal/mol
same,Tm,[2],42.4 °C
GATCGTGTACACGATC ((((((....)))))),folding enthalpy,[1],-51.3 kcal/mol
same,Tm,[2],63.6 °C
GTATAATCGAAAGATTAC (((..(((....)))))),folding enthalpy,[1],-10.9 kcal/mol
same,Tm,[2],30 °C
GATCGTATCTACGATC ((((((....)))))),folding enthalpy,[1],-37.9 kcal/mol
same,Tm,[2],57.6 °C
GCTCAAGAAATTGAGC ((((((....)))))),folding enthalpy,[1],-34.1 kcal/mol
same,Tm,[2],55.3 °C
GATCGTGCGGACGATC ((((((....)))))),folding enthalpy,[1],-38.6 kcal/mol
same,Tm,[2],54.4 °C
GACTCAGGAAACTGAGTC (((((((....))))))),folding enthalpy,[1],-46 kcal/mol
same,Tm,[2],60.8 °C
GGTCTTCGAAAGAAACC (((.(((....)))))),folding enthalpy,[1],-18.4 kcal/mol
same,Tm,[2],32.9 °C
GCCTAGACGAAAGTCGGC (((..(((....)))))),folding enthalpy,[1],-21.6 kcal/mol
same,Tm,[2],53.3 °C
GCTATCGAAAGATTTAGC ((((((....)))..))),folding enthalpy,[1],-19.9 kcal/mol
same,Tm,[2],32.7 °C
GGGAAATCGAAAGATCCC (((..(((....)))))),folding enthalpy,[1],-21.6 kcal/mol
same,Tm,[2],36 °C
GGCTTACGAAAGTACGCC (((.(((....))).))),folding enthalpy,[1],-48 kcal/mol
same,Tm,[2],52.9 °C
GCACATGGAAACGTGTGC (((((.(....).))))),folding enthalpy,[1],-45.2 kcal/mol
same,Tm,[2],55.5 °C
GTGTATTCGAAAGAACAC (((..(((....)))))),folding enthalpy,[1],-19.1 kcal/mol
same,Tm,[2],32.8 °C
GCCATCGAAAGATTAGGC ((((((....)))..))),folding enthalpy,[1],-30.7 kcal/mol
same,Tm,[2],43.4 °C
CTGGGGAAACCCAG (((((....))))),folding enthalpy,[1],-25.4 kcal/mol
same,Tm,[2],53.5 °C
GATCCTGTGTAGGATC ((((((....)))))),folding enthalpy,[1],-31.5 kcal/mol
same,Tm,[2],52.3 °C
GGTCCAGGAAACCGGACC (((((.(....).))))),folding enthalpy,[1],-38.8 kcal/mol
same,Tm,[2],53.3 °C
GCGATCGAAAGATCCCGC ((((((....)))..))),folding enthalpy,[1],-17.7 kcal/mol
same,Tm,[2],37.1 °C
GCCTGTGGAAACATAGGC ((((.((....)).)))),folding enthalpy,[1],-42.2 kcal/mol
same,Tm,[2],52.4 °C
GGTGTCGGAAACGGCATC (.((.((....)).)).),folding enthalpy,[1],-26.1 kcal/mol
same,Tm,[2],44.4 °C
GACCACGGAAACGCGGTC ((((.((....)).)))),folding enthalpy,[1],-49 kcal/mol
same,Tm,[2],53.2 °C
GGCGCCGAAAGGCTCGCC ((((((....)))..))),folding enthalpy,[1],-19.1 kcal/mol
same,Tm,[2],54.5 °C
CGCCGCGGAAACGCTGCG (((.(((....))).))),folding enthalpy,[1],-37.6 kcal/mol
same,Tm,[2],57.6 °C
GGCTACGAAAGTACGCC ((((((....))).))),folding enthalpy,[1],-33.4 kcal/mol
same,Tm,[2],53.5 °C
GATCTCTCGGGAGATC ((((((....)))))),folding enthalpy,[1],-38.3 kcal/mol
same,Tm,[2],53.5 °C
GATGTAGCGAAAGCTATC (((..(((....)))))),folding enthalpy,[1],-12 kcal/mol
same,Tm,[2],31.4 °C
GATTGCGAAAGCATATC ((((((....))).))),folding enthalpy,[1],-16.5 kcal/mol
same,Tm,[2],42.9 °C
GATCTCGACGAGATC ((((((...)))))),folding enthalpy,[1],-38.9 kcal/mol
same,Tm,[2],57.4 °C
GTACTCGAAAGAGGGTAC ((((((....)))..))),folding enthalpy,[1],-14.2 kcal/mol
same,Tm,[2],33.7 °C
GATCGTTGACACGATC ((((((....)))))),folding enthalpy,[1],-38.3 kcal/mol
same,Tm,[2],52.6 °C
GCCCTGGGAAACCAGGAC (.(((((....))))).),folding enthalpy,[1],-13.7 kcal/mol
same,Tm,[2],48.6 °C
GTGACCCGAAAGGGCAC (((.(((....)))))),folding enthalpy,[1],-22.9 kcal/mol
same,Tm,[2],62.4 °C
GAGCCAGGAAACTGACTC (((.(((....))).))),folding enthalpy,[1],-36.8 kcal/mol
same,Tm,[2],44 °C
GCGTCCGGAAACGGATGC ((.((((....)))).)),folding enthalpy,[1],-37.3 kcal/mol
same,Tm,[2],65.1 °C
GAGCCACCGAAAGGTCTC (((..(((....)))))),folding enthalpy,[1],-12.2 kcal/mol
same,Tm,[2],29.7 °C
GCAGTACGAAAGTAATGC (((.(((....))).))),folding enthalpy,[1],-40 kcal/mol
same,Tm,[2],55.4 °C
GATCTGGTACAGATC ((((((...)))))),folding enthalpy,[1],-41.3 kcal/mol
same,Tm,[2],60.8 °C
GATTACCGAAAGGTATC (((.(((....)))))),folding enthalpy,[1],-14.4 kcal/mol
same,Tm,[2],36.1 °C
GTGTGAGAAATCACAC ((((((....)))))),folding enthalpy,[1],-30.9 kcal/mol
same,Tm,[2],55.8 °C
GTGTCCGGAAACGAACAC ((((.((....)).)))),folding enthalpy,[1],-32.5 kcal/mol
same,Tm,[2],45.4 °C
GGAGGCACGAAAGTGTCC (((..(((....)))))),folding enthalpy,[1],-12.6 kcal/mol
same,Tm,[2],41 °C
GCTGCGGGAAACTGCAGC (((((.(....).))))),folding enthalpy,[1],-40.6 kcal/mol
same,Tm,[2],64.5 °C
GACAAAGGAAACCTTGTC (((((.(....).))))),folding enthalpy,[1],-29.5 kcal/mol
same,Tm,[2],36.4 °C
GCCCGTGGAAACACGGAC (.(((((....))))).),folding enthalpy,[1],-14.5 kcal/mol
same,Tm,[2],50.2 °C
GGAGGCGAAAGCCAGTCC ((((((....)))..))),folding enthalpy,[1],-10.6 kcal/mol
same,Tm,[2],34.1 °C
GATCAAGCGGTTGATC ((((((....)))))),folding enthalpy,[1],-38.1 kcal/mol
same,Tm,[2],46.5 °C
GGTCTGGGAAACCGGACC ((((.((....)).)))),folding enthalpy,[1],-46.1 kcal/mol
same,Tm,[2],58.6 °C
GCTTTTGGAAACAAAAGC (((((((....))))))),folding enthalpy,[1],-42.2 kcal/mol
same,Tm,[2],61.5 °C
GCATGAGGAAACTCACGC ((.((((....)))).)),folding enthalpy,[1],-28 kcal/mol
same,Tm,[2],41.3 °C
GCTGGCGAAAGCCAAAGC ((((((....)))..))),folding enthalpy,[1],-18.2 kcal/mol
same,Tm,[2],53.5 °C
GCACAGCGAAAGCTACGC ((..(((....)))..)),folding enthalpy,[1],-16.7 kcal/mol
same,Tm,[2],42 °C
GCCTCCCCGAAAGGGGGC (((..(((....)))))),folding enthalpy,[1],-9.45 kcal/mol
same,Tm,[2],52.5 °C
GAGTCAGGAAACTGATTC ((.((((....)))).)),folding enthalpy,[1],-27.1 kcal/mol
same,Tm,[2],39.8 °C
ACCCGGAAACGGGT (((((....))))),folding enthalpy,[1],-19.5 kcal/mol
same,Tm,[2],58.1 °C
GCGATTCGAAAGAAGCGC (((.(((....))).))),folding enthalpy,[1],-39.7 kcal/mol
same,Tm,[2],68.7 °C
GGTTATGGAAACATGACC (((.(((....))).))),folding enthalpy,[1],-33.2 kcal/mol
same,Tm,[2],45.4 °C
GTAACGCCGAAAGGCTAC (((..(((....)))))),folding enthalpy,[1],-6.97 kcal/mol
same,Tm,[2],27.1 °C
GATCCACCTATGGATC ((((((....)))))),folding enthalpy,[1],-41.4 kcal/mol
same,Tm,[2],50.1 °C
